This is a sample that favours compounds with a hit; in the whole collection about 5.4% have one here.
T cruzi repl: T. cruzi replication inhibition. T. cruzi beta-gal in NIH3T3, luminescence, 90 h. inhibition, % (test concentration not listed). 300,000 tested, 1.4% active;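 active = mean inhibition across valid replicates above about 55%, limit read from the data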;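 also: signal also drops with host cell toxicity which is not excluded here; 0% = plate median of DMSO wells and 100% = zero luminescence signal; higher percent means less beta-gal luminescence so fewer parasites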
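Assay system: NIH/3T3 host cells with β-galactosidase reporter T. cruzi; input: 5,000 host fibroblasts per well; compound: single 50 nL compound addition per well in DMSO; timing: ≥90 h infection period, 3 h prior cell attachment; measured by: GalScreen β-gal luminescence, detergent lysis, 60 min; evaluation: percent inhibition of parasite-derived β-gal signal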
CSC inhib: blocks cancer stem cells. cancer stem cell-like cells viability, luminescence. inhibition, % at 7.5 µM. 300,000 tested, 1.1% active. AID 2717; in the data active = inhibition above about 75%; tested in HMLE shEcad cells
aSyn UTR inh: MLPCN primary screen, SNCA 5' untranslated region; alpha-synuclein 5'UTR reporter, inhibitor activity; 300,000 tested, 0.82% active; inhibition, % (tested at 7.5 µM); AID 1813; in the data active = inhibition above about 60%;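 also: H4 neuroglioblastoma cells stably carrying SNCA 5'UTR luciferase fusion; 0% = DMSO wells and 100% = positive control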
Mdm2 MdmX PPI: inhibitors of human Mdm2/MdmX interaction; O15151+Q00987; SaOS-2 split-luciferase Mdm2/MdmX complementation, luminescence; inhibition, % at 8 µM; 330,000 tested, 3% active; AID 485346;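 active = inhibition of at least 50% at 8 µM in the primary screen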
Target sequence (O15151 whole entry, looked up): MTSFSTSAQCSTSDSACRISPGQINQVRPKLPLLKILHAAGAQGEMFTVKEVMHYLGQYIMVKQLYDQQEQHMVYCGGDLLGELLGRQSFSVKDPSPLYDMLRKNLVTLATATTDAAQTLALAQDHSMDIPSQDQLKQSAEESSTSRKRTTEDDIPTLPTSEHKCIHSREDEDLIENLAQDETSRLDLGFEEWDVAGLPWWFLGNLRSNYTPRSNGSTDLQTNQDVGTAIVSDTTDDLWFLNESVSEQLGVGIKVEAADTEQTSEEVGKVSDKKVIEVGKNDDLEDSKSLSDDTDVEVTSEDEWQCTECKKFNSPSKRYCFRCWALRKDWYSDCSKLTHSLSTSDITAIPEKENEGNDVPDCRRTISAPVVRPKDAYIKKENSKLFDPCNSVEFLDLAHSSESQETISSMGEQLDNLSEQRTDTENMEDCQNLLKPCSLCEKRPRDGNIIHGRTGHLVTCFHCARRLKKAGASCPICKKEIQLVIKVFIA
Target sequence (Q00987 whole entry, looked up): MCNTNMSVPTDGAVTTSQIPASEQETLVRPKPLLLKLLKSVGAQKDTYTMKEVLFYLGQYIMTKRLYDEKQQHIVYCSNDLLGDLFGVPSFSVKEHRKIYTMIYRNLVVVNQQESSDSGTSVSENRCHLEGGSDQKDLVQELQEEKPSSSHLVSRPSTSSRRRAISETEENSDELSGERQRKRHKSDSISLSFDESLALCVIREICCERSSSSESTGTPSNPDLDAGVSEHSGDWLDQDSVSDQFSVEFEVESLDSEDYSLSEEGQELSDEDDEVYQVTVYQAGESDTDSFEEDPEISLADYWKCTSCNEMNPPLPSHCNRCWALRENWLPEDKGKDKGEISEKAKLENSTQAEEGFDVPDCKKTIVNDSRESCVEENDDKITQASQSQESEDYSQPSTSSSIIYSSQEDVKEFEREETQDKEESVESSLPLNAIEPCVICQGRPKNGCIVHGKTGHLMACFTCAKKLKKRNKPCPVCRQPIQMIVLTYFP
SKKanGAS inh: SKKanGAS growth inhibition | S. pyogenes SKKanGAS, kanamycin growth, BacTiter-Glo, 6 h | inhibition, % at 7.5 µM | 300,000 tested, 1.3% active | AID 1662;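 active = mean replicate score, as percent of positive control median, at least 50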;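 also: strain carries kanamycin resistance gene driven by streptokinase promoter and grows in 40 µg/ml kanamycin; loss of luminescence reflects streptokinase promoter inhibition or plain growth inhibition; 0% = median of DMSO wells and 100% = positive control at its reference dose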
* = called active by the depositor; ? = inconclusive; · = no result given.

SMILES	T cruzi repl	CSC inhib	aSyn UTR inh	Mdm2 MdmX PPI	SKKanGAS inh
Cc1cc(C)c(S(=O)(=O)c2ccc(F)cc2C)c(Cl)n1	55*	-3	7	-3	11
CCc1ccc(-n2nnnc2SCC(=O)Nc2ccc(NC(C)=O)cc2)cc1	55*	-2	-20	17	3
Cc1nc2c(C)cccn2c(=O)c1NC(=O)c1ccc2c(c1)OCO2	-13	·	-18	-13	50*
Cc1ccnc2nc(C(=O)OCC(=O)N(Cc3ccccc3)C(C)C)nn12	·	0	·	-16	·
Cc1noc(/C=C/c2cccnc2)c1[N+](=O)[O-]	59*	30	-34	48	4
CCS(=O)(=O)CCSc1nc2ccccc2s1	-11	-23	-7	-4	-7
CCc1[nH]nc(C(=O)N/N=C/c2ccncc2)c1C	-6	-7	-70	-4	1
O=C(O)c1sc2ncccc2c1OCc1ccccc1	6	-12	22	18	-12
O=C1C2C(C(=O)N1Cc1cccnc1)C1C=CC2C12CC2 (centres undefined)	0	6	0	-16	-6
Cc1cccc(NC(=O)c2ccc(S(=O)(=O)N3CCCCC3)cc2)c1	-6	-6	24	38	5
CC(CC(=O)N1CCN(c2ccc(C(F)(F)F)cn2)CC1)n1ccnc1 (centres undefined)	67*	-5	10	8	-9
COc1ccc(Nc2nc(N)nc(CN3CCOCC3)n2)cc1	11	1	24	6	8
CN(C)CCn1c(=O)n(Cc2ccco2)c(=O)c2c3c(sc21)CCCCC3	55*	-12	1	-3	-1
Cc1ccc(Nc2nc(-c3cccnc3)cs2)cc1Cl	59*	13	-175	-118	-4
COC(=O)c1ccc(-c2sc3nc(N4CCOCC4)c4c(c3c2N)CCCC4)o1	67*	28	5	-7	18
O=c1cc(CN2CCN(Cc3ccccc3)CC2)c2ccc(O)c(O)c2o1	51	23	-1	11	4
COc1ccc(CCNC(=O)c2cc3c(=O)n(C)c4ccccc4c3n2C)c(OC)c1	12	5	1	20	20
Fc1ccccc1Cc1noc(CN2CCN(C/C=C/c3ccccc3)CC2)n1	67*	-6	0	23	-2
CCC1CCCCN1CCCNC(=O)Cn1ncn2nc(-c3ccc(OC)cc3)cc2c1=O (centres undefined)	16	20	-61	9	0
C/C(=N/NS(=O)(=O)c1ccc(C)cc1)c1cccc(NC(=O)c2cccc(Cl)c2)c1	-4	·	-33	7	34
Cc1cc(C)n(-c2nc(SCC(=O)O)c3c4c(sc3n2)COC(C)(C)C4)n1	31	12	6	8	70*
Fc1ccc(CSc2nc3ccccc3[nH]2)c2ccccc12	32	?	-43	29	50*
CC(C)(C)c1ccc2c(c1)OC(C(=O)N/N=C\c1ccc[nH]1)CO2 (centres undefined)	13	119*	5	17	-3
Cc1cc(C)c2c(N)c3cccc(C)c3nc2n1	58*	-4	-11	·	8
COc1ccc(/C=N/n2cnc3c([nH]c4ccccc43)c2=O)cc1CO	-1	-11	-5	19	4
SMILES	T cruzi repl	CSC inhib	aSyn UTR inh	Mdm2 MdmX PPI	SKKanGAS inh
CCS(=O)(=O)Nc1ccc(-c2cc(-c3ccccc3)c3cc(C)ccc3n2)cc1	20	85*	9	·	95*
CCCCNc1c(-c2ccc(SC3CCCCC3)c(OC)c2)nc2ccc(C)cn12	·	101*	·	47	·
Nc1sc(-c2ccccc2)c(Cc2ccccc2)c1C(=O)O	4	2	-4	16	12
C[C@@H](NC(=O)c1nc[nH]c1C(=O)N[C@H](C)c1ccccc1)c1ccccc1	·	9	·	18	·
CC(C)(C)c1ccc(C(=O)N/N=C/c2ccccn2)cc1	12	26	-50	37	63*
O=C1/C(=C/c2ccncc2)SC(=S)N1Cc1ccccc1	5	58	38	43	7
Cc1[nH]n(-c2ccc([N+](=O)[O-])cc2)c(=O)c1C=NCCN1CCN(C(=O)c2ccc(Br)cc2)CC1	66*	48	21	16	33
COC(=O)c1cc(S(=O)(=O)NCc2ccc(Br)cc2)c[nH]1	-8	13	-2	-1	-8
CN1CCN(CCCc2c3c(cc4c2CCC4)CCC3)CC1	62*	-1	-7	19	1
CC(C)(C)n1nnnc1CN1CCN(C(c2ccccc2)c2ccccc2)CC1	15	-1	6	7	6
CCN(c1ccccc1)S(=O)(=O)c1ccc(Cl)c(NC(=O)CN(C)C2CCN(C)CC2)c1	56*	-4	-10	23	-4
COc1ccc2[nH]c3c(c2c1)CCN1C(=O)C(CC(=O)NCc2ccco2)C[C@H](C(=O)N2CCOCC2)[C@@]31CCC1CCCC1 (some centres undefined)	·	·	·	21	·
CCC(=NCc1ccc(Cl)c(Cl)c1)c1nc(-c2ccco2)oc1O	20	102*	28	15	6
O=C(Nc1nccs1)c1sc2cc(Cl)ccc2c1Cl	59*	54	-115	-38	66*
O=C1CCC([N+](=O)[O-])C(c2ccc(Cl)cc2Cl)N1 (centres undefined)	1	-6	3	9	1
Cc1c(/C=N/NC(=O)CNc2ccccc2)c2ccccn2c1C(=O)c1ccc(Cl)cc1	24	-13	4	41	23
COc1cccc(N2CCN(Cc3nc4scc(-c5ccccc5)c4c(=O)[nH]3)CC2)c1	-4	82*	-20	39	20
N/C(=N\OC(=O)c1cccc(F)c1)c1ccccn1	-23	-5	23	-85	8
COc1cc(C#Cc2c(-c3cncn3C)n(C)c3ccc(-c4ccc5[nH]ccc5c4)cc23)cc(OC)c1	·	33	·	26	·
COc1ccccc1[C@H]1C(c2ccccc2)=NN(c2ccccc2)[C@@H]1CO	·	·	·	38	·
COc1cc(N=Cc2c(CO)cnc(C)c2O)cc(OC)c1OC	-6	2	0	-6	4
CC(C(=O)N(C)Cc1ccccc1)N1CCN(C/C=C/c2ccccc2)CC1 (centres undefined)	60*	·	-26	-1	-10
c1ccc2c(c1)CSc1ccccc1N2	26	-8	104*	13	-1
c1ccc2c(Nc3nc4c(s3)CCCC4)cccc2c1	40	3	-157	-182	57*
CCOc1ccc(OCCC(=O)OCC(=O)N2CCN(S(=O)(=O)c3ccc(Cl)cc3)CC2)cc1	-10	28	-8	27	-14
Cc1ccc(-n2nc3c(N4CCC(C(=O)NCc5cccc(F)c5)CC4)nnc(C)c3c2C)cc1	25	0	32	44	4
Cc1cc(=O)[nH]c2ccccc12	1	-4	7	-4	-2
O=C(NNC(=S)NC1CCCCC1)c1sc2ccccc2c1Cl	-17	28	-6	5	-4
CCOC(=O)c1c(NC(=O)C[n+]2ccc(N(C)C)cc2)sc(C)c1C	62*	6	6	14	-9
CC(C)C(=O)N1CCN(c2cc(N3CCN(C)CC3)c(F)cc2[N+](=O)[O-])CC1	77*	-1	-4	6	-1
